The subject of experiment [1] is Mycobacterium tuberculosis.
In experiment [2] the test system is Mycobacterium tuberculosis. The source holds these as a separate data set.
Experiment [3] is described as follows: Inhibition of Mycobacterium tuberculosis DNA gyrase GyrB/GyrA A83S mutant. In outline: (§1)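 Enzyme unit: protein needed for 50% supercoiling of 0.4 μg relaxed pBR322 DNA in 1 h at 37°C. Wild-type and mutant enzymes assayed in parallel on the same day under identical conditions. Repeated two to four times; representative values reported.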
Experiment [4] deals with Mycobacterium tuberculosis. The source holds these as a separate data set.
Experiment [5] has as its system Mycobacterium tuberculosis. The source holds these as a separate data set.
Experiment [6] relates to Mycobacterium tuberculosis. This is another data set of the same source.
The nature of experiment [7]: Inhibition of Mycobacterium tuberculosis DNA gyrase GyrB/GyrA S69V, A71G, E72D, T73V, M74I, N76K, A83S, S84A, I85V, F96W and P101M mutant. The gist of the method:
as §1

For experiment [8], the system named is Mycobacterium tuberculosis. Put plainly: Antimicrobial activity against Mycobacterium tuberculosis harboring DNA gyrase GyrA QRDR. Format: functional, organism-based.
A short description of experiment [9]: Inhibition of Mycobacterium tuberculosis DNA gyrase GyrB/GyrA M74I and A83S mutant. The gist of the method:
as §1

The nature of experiment [10]: Inhibition of Mycobacterium tuberculosis DNA gyrase GyrB/GyrA A83S, S84A and I85V mutant. In outline: as §1
Experiment [11] has as its system Mycobacterium tuberculosis. This is another data set of the same source.
Experiment [12] can be described thus: Inhibition of Mycobacterium tuberculosis DNA gyrase GyrA/GyrB N464S mutant gene. The gist of the method:
as §1

Experiment [13] can be described thus: Inhibition of Mycobacterium tuberculosis DNA gyrase GyrA M74I and A83S mutant/GyrB R447K mutant gene. In outline:
as §1

For experiment [14], the system named is Mycobacterium tuberculosis. This is another data set of the same source.
In experiment [15] the test system is Mycobacterium tuberculosis. This is another data set of the same source.
Experiment [16] in a line: Inhibition of Mycobacterium tuberculosis DNA gyrase GyrA/GyrB R447K mutant gene. In outline:
as §1

Experiment [17] is described as follows: Inhibition of Mycobacterium tuberculosis DNA gyrase GyrB/GyrA M74I mutant. In outline: as §1
A short description of experiment [18]: Inhibition of Mycobacterium tuberculosis DNA gyrase GyrB/GyrA A83S, S84A, I85V, F96W and P101M mutant. In outline:
as §1

The subject of experiment [19] is Mycobacterium tuberculosis. Put plainly: Antimicrobial activity against Mycobacterium tuberculosis harboring DNA gyrase GyrB QRDR. Format: functional, organism-based.
Experiment [20] can be described thus: Inhibition of Mycobacterium tuberculosis DNA gyrase GyrA A83S mutant/GyrB R447K mutant gene. In outline: as §1
The subject of experiment [21] is Mycobacterium tuberculosis. This is another data set of the same source.
Experiment [22] concerns Mycobacterium tuberculosis. The source holds these as a separate data set.

≈ marks a conversion by molar mass, not a printed value. Calls of active or inactive are those of the source. No cut-off for these calls is given here. Where only a bound is given, the exact number is not on record here.

The source of these data is ChEMBL document CHEMBL1275433 (Antimicrob Agents Chemother, 2008).

The term IC50 denotes the midpoint of a concentration-inhibition curve. By MIC50 is commonly meant an inhibitory concentration at the 50% level, which refers to growth in some studies and to a panel of isolates in others. Lower therefore signals greater potency. For `CC1COc2c(N3CCN(C)CC3)c(F)cc3c(=O)c(C(=O)O)cn1c23` (configuration not stated) [OFLOXACIN], the CC25 was 1.5 µM in experiment [1]; 0.5 µM in experiment [2]; 3 µM in experiment [4]; 14 µM in [5]; 1.5 µM in [15]; 3 µM in [21]. Also, the IC50 in experiment [3] is 7 µM; in experiment [7], “Not Active”; in experiment [8], 10 µg/mL (≈ 27.7 µM); in experiment [9] it was 3 µM; in experiment [10] it was 8 µM; in [12] it was 20 µM. For the same compound, the half-maximal inhibitory concentration (IC50) in [13] was 11 µM; in [16], 7 µM; in experiment [17], 25 µM; in [18] it was 7 µM; in experiment [19], 10 µg/mL (≈ 27.7 µM); in experiment [20], 4 µM. The CC25 entry in experiment [6], in experiment [11] and in [14] was “inactive” in each case. Besides, the MIC50 in experiment [8] and in experiment [19] was 1 µg/mL (≈ 2.77 µM) throughout.

On to `COc1c(N2C[C@@H]3CCCN[C@@H]3C2)c(F)cc2c(=O)c(C(=O)O)cn(C3CC3)c12` [MOXIFLOXACIN], for which the CC25 was found to be 0.5 µM in experiment [1]; 0.5 µM in [2]; 1 µM in experiment [4]; 3.5 µM in [5]; 2.5 µM in experiment [22]; 0.5 µM in experiment [15]. Moreover, in experiment [21], the CC25 amounted to 1 µM. Besides, the CC25 entry in experiment [6], in [11] and in experiment [14] was “inactive” each time. The IC50 entry in experiment [7] was “Not Active”; in experiment [9] it was 1 µM; in [12], 7 µM; in [13], 2 µM; in experiment [16] it was 1 µM.

`CCn1cc(C(=O)O)c(=O)c2cc(F)c(N3CCNCC3)nc21` [ENOXACIN]: the IC50 in experiment [3] was 16 µM; in experiment [7] it was “Not Active”; in experiment [9], 9 µM; in experiment [10] it was 11 µM; in experiment [13] it was 16 µM; in [16] it was 23 µM. Besides, the values for the IC50 in experiment [17], in experiment [18] and in experiment [20] were above 160 µM, 16 µM and 19 µM, respectively.

Regarding `CCn1cc(C(=O)O)c(=O)c2ccc(C)nc21` [NALIDIXIC ACID], the IC50 is 950 µM in experiment [3]; “Not Active” in experiment [7]; 850 µM in experiment [9]; 2800 µM in [10]; 4100 µM in experiment [12]; 520 µM in [13]. For the same compound, the half-inhibitory concentration (IC50) in [16] turned out to be 1080 µM; in experiment [17] it was 3450 µM; in [18], 1080 µM; in experiment [20], 850 µM.
